Format in all cases: functional, cell-based
One assay deals with MDA-MB-231. Put plainly: Growth inhibition of human MDA-MB-231 cells after 48 hrs by MTT assay. Particulars: MDA-MB-231, 48 h. In general terms: Tetrazolium dyes change colour on reduction, which living cells bring about.
Another assay relates to PC-3. As to the kind of experiment: Growth inhibition of human PC3 cells after 48 hrs by MTT assay. Conditions: PC-3, 48 h.
For assay [1], the system named is LNCaP C4-2. As to the kind of experiment: Growth inhibition of human C4-2 cells after 48 hrs by MTT assay. Particulars: LNCaP C4-2, 48 h.
The next assay has as its system CWR22R. Put plainly: Growth inhibition of human 22Rv1 cells after 48 hrs by MTT assay. Particulars: 22Rv1, 48 h.
Another assay relates to BXPC-3. As to the kind of experiment: Growth inhibition of human BxPC3 cells after 48 hrs by MTT assay. Conditions: BXPC-3, 48 h.
For a further assay, the system named is HEK293. As to the kind of experiment: Growth inhibition of HEK293 cells after 48 hrs by MTT assay. Conditions: Homo sapiens, HEK293, 48 h.
Assay [2] relates to LNCaP C4-2. Put plainly: Induction of ROS generation in human C4-2 cells at 10 uM after 48 hrs by H2-DCF-DA staining based inverted fluorescent microscopic method. Put shortly:
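C4-2 cells left untreated or exposed 48 h to compound at 10 μM. H2O2 (10 μM) was the positive control. Intracellular ROS was stained with DCFDA and fluorescence quantified.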

Assay [3] relates to LNCaP C4-2. As to the kind of experiment: Induction of apoptosis in human C4-2 cells assessed as nuclear fragmentation at 2.5 uM after 48 hrs by acridine orange/ethidium bromide staining based inverted fluorescent microscopic method. The gist of the method: (§1)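 C4-2 cells were incubated 48 h with compound, alongside untreated controls. They were then stained with acridine orange (live and dead cells) and ethidium bromide (dead cells only). Nuclear morphology was scored for red fragmented nuclei as apoptosis versus necrosis.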

In assay [4] the test system is LNCaP C4-2. Put plainly: Induction of apoptosis in human C4-2 cells assessed as DNA fragmentation by measuring DNA ladder formation at 10 uM after 48 hrs by agarose gel electrophoresis method.
The test system of assay [5] is LNCaP C4-2. As to the kind of experiment: Antimigratory activity against human C4-2 cells at 10 uM after 12 to 48 hrs by wound healing assay. Put shortly: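 A scratch was made in a C4-2 monolayer. Cells were incubated further for 12, 24 and 48 h, then fixed and imaged to follow migration into the wound.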
The test system of assay [6] is LNCaP C4-2. As to the kind of experiment: Induction of apoptosis in human C4-2 cells assessed as PARP cleavage at 2.5 uM after 48 hrs by Western blot analysis.
A further assay concerns NCI-H460. Put plainly: Antiproliferative activity against human NCI-H460 cells.
Assay [7] relates to LNCaP C4-2. Put plainly: Induction of apoptosis in human C4-2 cells assessed as nuclear fragmentation at 3.5 uM after 48 hrs by acridine orange/ethidium bromide staining based inverted fluorescent microscopic method. Put shortly: as §1
Assay [8] concerns LNCaP C4-2. Put plainly: Induction of apoptosis in human C4-2 cells assessed as PARP cleavage at 3.5 uM after 48 hrs by Western blot analysis.
In the next assay the test system is Prostatic carcinoma cell. Put plainly: Cytotoxicity against human prostate cancer cells.

Active and inactive are the calls of the source. The rule behind the calls is not given here. Where only a bound is given, the exact number is not on record here.

For the compound `COc1ccc2c(c1)c(C1CC(c3ccncc3)=NO1)cn2Cc1ccc(Cl)cc1` (stereo not given), the IC50 with MDA-MB-231 was 26 µM; with PC-3, 55.2 µM; in the assay on LNCaP C4-2 [1], over 100 µM; with CWR22R, 10.6 µM; with BXPC-3 it was over 100 µM; with HEK293, 14.2 µM.

As to `Clc1ccc(Cn2cc(C3CC(c4ccncc4)=NO3)c3ccccc32)cc1` (stereo not given), the IC50 was 13.7 µM in the assay with MDA-MB-231; 25.7 µM in the assay on PC-3; 11.4 µM in the assay with LNCaP C4-2 [1]; 9.6 µM in the assay on CWR22R; over 100 µM in the assay with BXPC-3; 10.2 µM in the assay with HEK293.

Take `Cc1c(C2CC(c3ccncc3)=NO2)c2ccccc2n1Cc1ccc(Cl)cc1` (stereo not given): the result in the assay on LNCaP C4-2 [2] was inactive. Moreover, the result in the assay with LNCaP C4-2 [3], in the assay with LNCaP C4-2 [4], in the assay with LNCaP C4-2 [5] and in the assay with LNCaP C4-2 [6] was Active. For the same compound, the IC50 is 6.66 µM in the assay with MDA-MB-231; 11.2 µM in the assay on PC-3; 2.5 µM in the assay with LNCaP C4-2 [1]; 8.33 µM with CWR22R; 13.5 µM in the assay with BXPC-3; 2.5 µM in the assay with HEK293.

Turning to `COc1ccc(C2=NOC(c3c[nH]c4ccccc34)C2)cc1OC` (stereo not given), the IC50 with MDA-MB-231 was over 100 µM; in the assay on PC-3 it was 70.1 µM; with LNCaP C4-2 [1] it was 65.5 µM; in the assay on CWR22R, 16.7 µM; in the assay on BXPC-3, over 100 µM; in the assay on HEK293 it was over 100 µM.

Take `OO`: the result in the assay on LNCaP C4-2 [2] was Active.

Take `COc1cccc2c1C(=O)c1c(O)c3c(c(O)c1C2=O)C[C@@](O)(C(=O)CO)C[C@@H]3O[C@H]1C[C@H](N)[C@H](O)[C@H](C)O1` [DOXORUBICIN]: the IC50 stood at 9.58 µM in the assay on PC-3, 3.25 µM in the assay on LNCaP C4-2 [1], 9.12 µM with BXPC-3 and 3.9 µM with HEK293.

With `COc1ccc2c(C3CC(c4ccncc4)=NO3)cn(Cc3ccc(Cl)cc3)c2c1` (stereo not given), the IC50 was over 100 µM in the assay with MDA-MB-231; 95.1 µM with PC-3; over 100 µM in the assay on LNCaP C4-2 [1]; 17.3 µM in the assay with CWR22R; over 100 µM in the assay on BXPC-3; 37.2 µM with HEK293.

For `COc1cc(-c2cnc(-c3ccc4c(ccn4C)c3)o2)cc(OC)c1OC`, in the assay on NCI-H460, inhibition was half-maximal at 0.0062 µM (IC50).

Turning to `COc1cc(C2=NOC(c3c[nH]c4ccccc34)C2)cc(OC)c1OC` (stereo not given), the 50% inhibitory concentration (IC50) in the assay with MDA-MB-231 amounted to 11.7 µM; in the assay on PC-3 it was 15.5 µM; with LNCaP C4-2 [1], 5 µM; in the assay with CWR22R, 4.51 µM; in the assay with BXPC-3, 13.5 µM; with HEK293, 5 µM.

Take `COc1ccc2c(C3CC(c4ccncc4)=NO3)c[nH]c2c1` (stereo not given): the result in the assay with LNCaP C4-2 [2] was inactive. The outcome in the assay on LNCaP C4-2 [4], in the assay on LNCaP C4-2 [7], in the assay on LNCaP C4-2 [5] and with LNCaP C4-2 [8] was Active. The IC50 stood at 7.38 µM in the assay on MDA-MB-231; 10.5 µM in the assay on PC-3; 3.5 µM in the assay on LNCaP C4-2 [1]; 16.3 µM in the assay on CWR22R; 9.5 µM in the assay on BXPC-3; 4.16 µM in the assay on HEK293.

Turning to `c1ccc2c(C3CC(c4ccncc4)=NO3)c[nH]c2c1` (stereo not given), the IC50 with MDA-MB-231 is 19.7 µM; with PC-3 it was over 100 µM; in the assay with LNCaP C4-2 [1], 12.8 µM; with CWR22R it was over 100 µM; with BXPC-3 it was 30.5 µM; with HEK293, over 100 µM.

On to `COc1cc(-c2nnc(-c3cn(C)c4ccccc34)[nH]2)cc(OC)c1OC`, for which, in the assay with Prostatic carcinoma cell, the IC50 was determined as 0.8 µM.

In the case of `COc1ccc2[nH]cc(C3CC(c4cc(OC)c(OC)c(OC)c4)=NO3)c2c1` (stereo not given), the IC50 was 26 µM in the assay on MDA-MB-231; 42.6 µM with PC-3; 71.2 µM with LNCaP C4-2 [1]; 11.3 µM with CWR22R; over 100 µM in the assay on BXPC-3; 45.4 µM in the assay with HEK293.

For the compound `Cc1[nH]c2ccccc2c1C1CC(c2ccncc2)=NO1` (stereo not given), the IC50 in the assay on MDA-MB-231 was 26.6 µM; in the assay on PC-3 it was 21.2 µM; in the assay with LNCaP C4-2 [1], 45.1 µM; with CWR22R it was 17.3 µM; in the assay on BXPC-3, 95.5 µM; in the assay with HEK293 it was over 100 µM.

On to `Fc1ccc2c(C3CC(c4ccncc4)=NO3)c[nH]c2c1` (stereo not given), for which the IC50 was 5 µM in the assay on MDA-MB-231; 12.9 µM in the assay on PC-3; 8 µM in the assay on LNCaP C4-2 [1]; 3.66 µM in the assay on CWR22R; 9.5 µM in the assay on BXPC-3; 9.5 µM with HEK293.

For `c1ccc2c(C3CC(c4ccc5c(c4)OCO5)=NO3)c[nH]c2c1` (stereo not given), the IC50 in the assay on MDA-MB-231 is 26.6 µM; with PC-3, over 100 µM; with LNCaP C4-2 [1], 15.8 µM; with CWR22R, over 100 µM; with BXPC-3 it was 27 µM; with HEK293, over 100 µM.

For `COc1ccc2[nH]cc(C3CC(c4ccncc4)=NO3)c2c1` (stereo not given), the IC50 was over 100 µM in the assay with MDA-MB-231; over 100 µM in the assay with PC-3; over 100 µM in the assay on LNCaP C4-2 [1]; 35.5 µM in the assay with CWR22R; 68.5 µM in the assay on BXPC-3; over 100 µM in the assay on HEK293.

One may read the IC50 as the point on the concentration scale where inhibition reaches its midpoint. Lower therefore signals higher potency.
